# Assay results from ChEMBL document CHEMBL1143955, “Synthesis and exploration of novel curcumin analogues as anti-malarial agents” (Bioorg Med Chem, 2008).
# Active and inactive are the calls of the source. No cut-off for these calls is given here.
# What was measured:
# Format in all cases: functional, organism-based
# Plasmodium falciparum [1] = assay: Antimalarial activity against chloroquine-resistant Plasmodium falciparum MP14
# How it was run: (§1)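 Sorbitol-synchronised P. falciparum cultured in RPMI 1640 with 10% human serum, 0.225% sodium bicarbonate and 0.01 mg/mL gentamicin. Infected red cells (1–2% parasitemia, ring stage) were used at 2% hematocrit with varying inhibitor concentrations (final DMSO ≤0.05%; 0.05% DMSO as solvent control), starting at early trophozoite and dosing up to day 4. Parasitemia was read by Giemsa microscopy, and IC50 was fitted by non-linear regression of relative % parasitemia versus log concentration.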
# Plasmodium falciparum [2] = assay: Antimalarial activity against chloroquine-sensitive Plasmodium falciparum FCK2; how it was run: as §1
# Plasmodium falciparum [3] = assay: Antimalarial activity against chloroquine-resistant Plasmodium falciparum MP14 in red blood cells as reduced parasitemia in [3H]hypoxanthine uptake assay
# How it was run: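 Ring-stage synchronised parasites were used at 2–3% hematocrit and 1–2% initial parasitemia, in duplicate. Varying inhibitor concentrations (final DMSO ≤0.05%) were added in fresh medium every 24 h for 48 h. [3H]-hypoxanthine was then added for 36 h, and cells were harvested onto glass-fibre filters and read by scintillation counting. IC50 came from a non-linear regression fit of relative % parasitemia versus log concentration.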
# Plasmodium falciparum [4] = assay: Antimalarial activity against chloroquine-sensitive Plasmodium falciparum FCK2 in red blood cells as reduced parasitemia in [3H]hypoxanthine uptake; settings: in the assay text read “by microscopic examination” for “in [3H]hypoxanthine uptake”
Structure (SMILES),IC50 (Plasmodium falciparum [1]),MIC (Plasmodium falciparum [1]),IC50 (Plasmodium falciparum [2]),MIC (Plasmodium falciparum [2]),Activity (Plasmodium falciparum [3]),Activity (Plasmodium falciparum [4])
COc1cc(/C=C/C(=O)C(=Cc2ccccc2)C(=O)/C=C/c2ccc(O)c(OC)c2)ccc1O,4.12 µM,17.2 µM,3.89 µM,16.5 µM,–,–
COc1cc(/C=C/c2cc(/C=C/c3ccc(O)c(OC)c3)[nH]n2)ccc1O [CURCUMIN PYRAZOLE],0.45 µM,3.6 µM,0.48 µM,3.9 µM,–,–
COc1cc(/C=C/c2cc(/C=C/c3ccc(O)c(OC)c3)on2)ccc1O,7.92 µM,25.3 µM,8.44 µM,27.3 µM,–,–
COc1cc(C=C(C(=O)/C=C/c2ccc(O)c(OC)c2)C(=O)/C=C/c2ccc(O)c(OC)c2)ccc1O,0.75 µM,4.8 µM,0.92 µM,5.2 µM,–,–
COc1cc(/C=C/c2cc(/C=C/c3ccc(O)c(OC)c3)n(-c3ccccc3)n2)ccc1O,9.1 µM,25 µM,8.48 µM,22.4 µM,–,–
COc1ccc(-n2nc(/C=C/c3ccc(O)c(OC)c3)cc2/C=C/c2ccc(O)c(OC)c2)cc1,24.6 µM,41.2 µM,22.6 µM,35.8 µM,–,–
COc1cc(/C=C/c2cc(/C=C/c3ccc(O)c(OC)c3)n(-c3cccc([N+](=O)[O-])c3)n2)ccc1O,0.89 µM,5.1 µM,0.87 µM,4.9 µM,Active,Active
COc1cc(/C=C/c2cc(/C=C/c3ccc(O)c(OC)c3)n(-c3ccc(F)cc3)n2)ccc1O,2.1 µM,12.9 µM,2.42 µM,14.3 µM,–,–
COc1cc(/C=C/C(=O)CC(=O)/C=C/c2ccc(OC(C)=O)c(OC)c2)ccc1OC(C)=O,2.51 µM,15.3 µM,2.34 µM,14.9 µM,–,–
COc1ccc(/C=C/C(=O)CC(=O)/C=C/c2ccc(OC)c(OC)c2)cc1OC [TETRAMETHOXYCURCUMIN],8.4 µM,29.1 µM,7.86 µM,29.6 µM,–,–
COc1cc(/C=C/C(=O)CC(=O)/C=C/c2ccc(O)c(OC)c2)ccc1O [CURCUMIN],4.21 µM,14.4 µM,3.25 µM,13.2 µM,–,–
COc1cc(/C=C/C(=O)C(=Cc2ccc(O)cc2)C(=O)/C=C/c2ccc(O)c(OC)c2)ccc1O,5.36 µM,23.1 µM,5.85 µM,23.7 µM,–,–
COc1cc(/C=C/c2cc(/C=C/c3ccc(O)c(OC)c3)n(-c3ccc(Cl)cc3Cl)n2)ccc1O,4.8 µM,21.4 µM,4.65 µM,21.8 µM,–,–
